Experimental data: ChEMBL document CHEMBL4513216, “Probing the Open Global Health Chemical Diversity Library for Multistage-Active Starting Points for Next-Generation Antimalarials” (ACS Infect Dis, 2020)

Test: Toxicity liver stage against HepG2, at 10uM
Format: cell-based
Parameters: test concentration 10 uM, cell line HepG2-A16-CD81EGFP
Conditions: human, HepG2-A16-CD81EGFP cells; read-out: INHIBITION
In short: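 Uninfected HepG2-A16-CD81EGFP cells, 3 × 10^3 per well, 1536-well, plated on prespotted compound at 10 μM final, parasite-free screening media added to match infected plates; puromycin 10 μM positive, DMSO 0.5% negative; run in parallel with 48 h PbLuc assay at 37 °C, 5% CO2; viability by CellTiter-Glo luminescence, normalized to controls.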

O=C(COC1CCCC1)N1CCC(C(O)c2ccc(F)cc2)CC1 (stereo unspecified)
cytotoxicity at 10 µM: 6.62%

O=C(O)CCN(Cc1ccc(F)c(F)c1)C(=O)C1CC1
cytotoxicity at 10 µM: 1.04%

O=C(NCc1nnc2n1CCC2)c1cn(-c2cccc(Br)c2)nn1
cytotoxicity at 10 µM: -4.3%

COCCNC(=O)[C@H]1CN2CCC1C[C@@H]2Cn1cc(C(C)(C)C)nn1 (stereo partly specified)
cytotoxicity at 10 µM: 7.95%

Cc1ncc(C(=O)OCC2CCN(c3ccccc3)C2)s1 (stereo unspecified)
cytotoxicity at 10 µM: -16%

CCc1nc(N2CCN(CCOC)CC2)c2cnn(C)c2n1
cytotoxicity at 10 µM: 0.363%

CC(C)c1csc(C(=O)N(C)c2ccc(Br)cn2)n1
cytotoxicity at 10 µM: 3.33%

Cc1nn(C)c(C)c1C1CCCN1C(=O)c1cnc2n[nH]c(C)c2c1 (stereo unspecified)
cytotoxicity at 10 µM: -8.38%

O=C(NC1CCN(C2CC2)CC1)N1CCN(c2cnccn2)CC1
cytotoxicity at 10 µM: -6.97%

N#Cc1cccc(CN2CCO[C@@H]3CNC[C@@H]32)c1
cytotoxicity at 10 µM: 8.94%

CCn1c(C)nnc1CN(C)C1CCN(CCc2ccncc2)C1 (stereo unspecified)
cytotoxicity at 10 µM: 3.97%

CCC(C(=O)Nc1ccc2nc(C)oc2c1)N1CCCC1=O (stereo unspecified)
cytotoxicity at 10 µM: -41.9%

CN(C)c1ncc(NC(=O)c2cccc(Nc3cnn(C)c3)c2)cn1
cytotoxicity at 10 µM: -2.93%

O=C(NCCc1ccccn1)N1CCSC2(CCCCC2)C1
cytotoxicity at 10 µM: -18.6%

O=C(COc1cccc(Br)c1)N1CCN(c2nccs2)CC1
cytotoxicity at 10 µM: -1.53%

CN(C)S(=O)(=O)NCc1nn(CCN2CCCC2)c(=O)c2ccccc12
cytotoxicity at 10 µM: -6.88%

CCC(CC)(CNC(=O)NC1CCCC1(C)C)S(C)(=O)=O (stereo unspecified)
cytotoxicity at 10 µM: 9.18%

CNC(=O)NC(=O)CN1CCN(CC(F)(F)F)CC1(C)C
cytotoxicity at 10 µM: 10.7%

CC(O)c1cccc(N2CCC3(CCC(=O)N(CC(N)=O)C3)CC2)n1 (stereo unspecified)
cytotoxicity at 10 µM: -2.55%

CNC(=O)c1noc(CN2CC[C@](C)(O)[C@H](C)C2)n1
cytotoxicity at 10 µM: -37.5%

COCC(NC(=O)c1cc(NC(C)=O)ccc1Cl)c1ccnn1C (stereo unspecified)
cytotoxicity at 10 µM: -2.22%

COc1ccc(C)cc1-c1[nH]c2ccccc2c1C(=O)O
cytotoxicity at 10 µM: 0.806%

Cc1nc(C)n(CC2CN(CC(=O)Nc3cccnc3)CCO2)n1 (stereo unspecified)
cytotoxicity at 10 µM: -12%

CCCC(=O)NC(Cc1ccc(C)cc1)c1ccccn1 (stereo unspecified)
cytotoxicity at 10 µM: -2.25%

CCN(Cc1cc(Br)ccc1F)C(=O)C(C)NC(N)=O (stereo unspecified)
cytotoxicity at 10 µM: 11.6%

Cc1cc(C(=O)N2C[C@@H]3COC[C@]3(CN(C)C)C2)sc1C
cytotoxicity at 10 µM: -146%

N#CCCN(Cc1cccnc1)C(=O)c1cccc(-n2cnnn2)c1
cytotoxicity at 10 µM: 2.99%

Cc1ccc(C(=O)CC(SC2CCCCC2)C(=O)O)cc1 (stereo unspecified)
cytotoxicity at 10 µM: 7.53%

CCc1nc(CN(C)C2CCN(CCNS(=O)(=O)CC)C2)no1 (stereo unspecified)
cytotoxicity at 10 µM: -2.14%

Cc1cc(CN2CCC(O)(Cn3ccc4ncccc43)CC2)c(C)s1
cytotoxicity at 10 µM: -16.1%

CSc1nsc(NC(=O)c2cc(C3CC3)nn2C)n1
cytotoxicity at 10 µM: 6.86%

CCc1cc(C(=O)N2CCC(O)(Cn3ccc4ccncc43)CC2)no1
cytotoxicity at 10 µM: -18.7%

Cc1cc(C)n(CCNCc2cc(-c3ccccc3)c[nH]c2=O)n1
cytotoxicity at 10 µM: -2.47%

CN(Cc1cnn(-c2ccccc2)n1)CC1CCCN1c1cccnn1 (stereo unspecified)
cytotoxicity at 10 µM: -6.56%

CN(C(=O)COc1ccc(-c2noc(C3CCCO3)n2)cc1)C1CC1 (stereo unspecified)
cytotoxicity at 10 µM: -6.79%

Cc1csc(N2CCN(CC(=O)N3CCCC3)CC2C)n1 (stereo unspecified)
cytotoxicity at 10 µM: -0.456%

Cc1nc2ccccc2c(=O)n1CCC(=O)N1CCSCC1
cytotoxicity at 10 µM: -6.13%

O=C(CCC1CCCN(S(=O)(=O)C2CC2)C1)Nc1ccc(Cl)cc1 (stereo unspecified)
cytotoxicity at 10 µM: 3.69%

Cc1nc(CNC(=O)NCC(F)(F)F)oc1C
cytotoxicity at 10 µM: -1.72%

COc1cccc2c1OCC(C(=O)N1CCN(C3CCSCC3)CC1)C2 (stereo unspecified)
cytotoxicity at 10 µM: -1.62%

CCn1c(CN(C)C)nnc1C1CCN(Cc2ccc(Cl)cc2F)CC1
cytotoxicity at 10 µM: -2.53%

CC(=O)N1CCc2nc(-c3ccc(F)cc3)nc(NC(C)C)c2CC1
cytotoxicity at 10 µM: -114%

O=c1cc(Cn2cncn2)nc2n1CCCN(Cc1ccco1)C2
cytotoxicity at 10 µM: 7.61%

CC(Nc1ccc(CCN2CCOCC2)cc1)C(=O)N(C)CCC#N (stereo unspecified)
cytotoxicity at 10 µM: -8.93%

Cc1nn(CC(C)C)c(C)c1CC(=O)N1CCCC(CNS(C)(=O)=O)C1 (stereo unspecified)
cytotoxicity at 10 µM: 0.246%

CO[C@H]1CNC[C@@H]1NC(=O)c1cc(C)nc2c(C)c(C)ccc12
cytotoxicity at 10 µM: 0.936%

CCN(CCOc1ccc(F)cc1)C(=O)c1ccncc1Cl
cytotoxicity at 10 µM: -3.35%

Cc1cccc(-n2nc(CC(C)C)nc2CCCC(N)=O)c1
cytotoxicity at 10 µM: 3.4%

O=C(NCc1ccco1)c1cc(N2CC[C@@H](O)C2)ccn1
cytotoxicity at 10 µM: -2.93%

CN1CCN(C(=O)c2ccc3c(c2)nc(N2CCOCC2)n3C)CC1=O
cytotoxicity at 10 µM: 1.22%

COC(=O)CCN(CC1CCOC1)C1CC1 (stereo unspecified)
cytotoxicity at 10 µM: -9.66%

Cc1ccccc1CN1CCN(C(=O)CCn2ccccc2=O)CC1
cytotoxicity at 10 µM: 3.57%

O=C1CN([C@@H]2CC[C@@H](NS(=O)(=O)c3ccccc3F)[C@H]2O)CCN1
cytotoxicity at 10 µM: 1.06%

Cn1cccc(NC(=O)NCCOCc2ccccc2)c1=O
cytotoxicity at 10 µM: -37.8%

O=C(c1n[nH]c2c1CN(C1CCOCC1)CC2)N1CCCC1
cytotoxicity at 10 µM: -2.39%

Cc1ccc(NC(=O)Nc2c(O)c3ccccc3oc2=O)cc1C
cytotoxicity at 10 µM: 5.89%

CS(=O)(=O)CC1(CNc2ccc(C#N)c(C(F)(F)F)c2)CC1
cytotoxicity at 10 µM: 9.95%

OCc1cn(Cc2cccc(C(F)(F)F)c2)nn1
cytotoxicity at 10 µM: 8.02%

c1coc(CNCC2Cn3nncc3CO2)c1 (stereo unspecified)
cytotoxicity at 10 µM: -92.5%

c1ncn(CC2CN(CC3CCCCC3)CCO2)n1 (stereo unspecified)
cytotoxicity at 10 µM: -14.8%

O=C(CC1OCCc2ccsc21)NCC1CC1 (stereo unspecified)
cytotoxicity at 10 µM: 7.18%

COc1ccc(CN2CCN(C(C)c3nc(C4CC4)no3)CC2)cc1 (stereo unspecified)
cytotoxicity at 10 µM: 4.31%

Cc1[nH]c(=O)[nH]c(=O)c1CN1CCCC(CCc2ccc(F)cc2F)C1 (stereo unspecified)
cytotoxicity at 10 µM: -1.64%

O=C1CCC[C@]2(CN(S(=O)(=O)N3CCOCC3)C[C@H]2c2cccnc2)N1
cytotoxicity at 10 µM: -0.701%

CCc1noc(CC)c1CNC(=O)Nc1ccc2[nH]nnc2c1
cytotoxicity at 10 µM: 6%

CC(C)N1[C@@H](C(=O)NCCN(C)C)C[C@H]2CN(c3ncccn3)C[C@H]21
cytotoxicity at 10 µM: 8.73%

CCCS(=O)(=O)N1Cc2nccn2CC(Cn2cccn2)C1 (stereo unspecified)
cytotoxicity at 10 µM: -120%

CC(=O)NCC(=O)N1Cc2nccn2CC(Cn2cccn2)C1 (stereo unspecified)
cytotoxicity at 10 µM: 2.44%

COc1c(C2CCCN2C(=O)c2ccc(N(C)C)nn2)c(C)nn1C (stereo unspecified)
cytotoxicity at 10 µM: -13.7%

CCOC(C)c1nc(CN2CCC(NC(C)C)CC2)cs1 (stereo unspecified)
cytotoxicity at 10 µM: 1.1%

Cc1cccc(CN2CCCC3(CCN(c4cccnc4)C3=O)C2)n1 (stereo unspecified)
cytotoxicity at 10 µM: -1.34%

c1cc(CN2CCOC[C@H]2c2nc(-c3ccncc3)c[nH]2)ccn1
cytotoxicity at 10 µM: -2.65%

Cn1cc(C(O)CNC(=O)Nc2cc(F)ccc2-n2cccn2)cn1 (stereo unspecified)
cytotoxicity at 10 µM: 1.01%

COCCNc1nc(-c2ccc(S(=O)(=O)N3CCCCCC3)cc2)cs1
cytotoxicity at 10 µM: -32.7%

CCC(CC)NC(=O)c1cccnc1-n1cccn1
cytotoxicity at 10 µM: -13.9%

Cc1nc(-c2cn(CCN)nn2)n(-c2ccc(C(F)(F)F)cc2)n1
cytotoxicity at 10 µM: -1.77%

CN1CCN(C)C2(CCN(C(=O)CC(F)(F)F)CC2)C1=O
cytotoxicity at 10 µM: 1.24%

CCOc1cc(C)nc(N2CCN(C(=O)CN(C)C3CC3)CC2)n1
cytotoxicity at 10 µM: 5.05%

FC(F)(F)Oc1ccc(-c2c[nH]c([C@@H]3COCCN3)n2)cc1
cytotoxicity at 10 µM: -8.64%

CCc1cc(N2CCNCC2)n2nc(C)c(C)c2n1
cytotoxicity at 10 µM: -2.59%

Cn1ccnc1CN1CCCN(C(=O)COC2CCCC2)CC1
cytotoxicity at 10 µM: -18.1%

CC(C)NC(=O)c1cc2c(s1)CCN2C(=O)CN(C)C
cytotoxicity at 10 µM: 1.94%

CN1CCN(c2ncnc3c2CCN(Cc2nccn2C)CC3)CC1
cytotoxicity at 10 µM: -130%

CCn1cc(C(=O)Nc2ccc(C)cc2C(=O)NC)cn1
cytotoxicity at 10 µM: 5.81%

CCCc1n[nH]c(C2CN(CCc3cccs3)CCO2)n1 (stereo unspecified)
cytotoxicity at 10 µM: 4.1%

Cc1c(C(=O)NC2=NCCS2)cnn1-c1ccc(Cl)cc1
cytotoxicity at 10 µM: 1.51%

NCCn1nc(C2CCN(C(=O)CC3CCCCC3)C2)c2nccnc21 (stereo unspecified)
cytotoxicity at 10 µM: -0.645%

COc1c(CNC2CCc3c(F)cccc32)c(C)nn1C (stereo unspecified)
cytotoxicity at 10 µM: 0.665%

CC(C)(C)c1noc(CN2CCCc3cc(OC(F)(F)F)ccc32)n1
cytotoxicity at 10 µM: -0.813%

CN(CCc1ccccc1)Cc1cc(C(=O)N2CCSCC2)no1
cytotoxicity at 10 µM: 3.88%

Cc1nnc(NC(=O)CN(C)CC2CCCN2c2cccnn2)s1 (stereo unspecified)
cytotoxicity at 10 µM: -15%

O=C(c1cn(CC(=O)N2CCCCC2)c2ccccc12)C1CC1
cytotoxicity at 10 µM: 9.14%

C1CC(N2C[C@@H]3COC[C@]3(COCC3CCOCC3)C2)C1
cytotoxicity at 10 µM: -111%

Cc1nc(C(C)(C)NC(=O)Nc2ccccc2)no1
cytotoxicity at 10 µM: -1.48%

COCC(NC(=O)c1cnn(C)c1)c1cccc(C(F)(F)F)c1 (stereo unspecified)
cytotoxicity at 10 µM: 1.73%

CC(CCN1CCOCC1)NC(=O)c1cccc(C(F)(F)F)c1F (stereo unspecified)
cytotoxicity at 10 µM: -44.8%

Cc1nnc(CNCC2(O)CCCN(Cc3ccc(F)c(F)c3)C2=O)[nH]1 (stereo unspecified)
cytotoxicity at 10 µM: -6.79%

COC(=O)c1sccc1S(=O)(=O)NCC1(O)CCOc2ccccc21 (stereo unspecified)
cytotoxicity at 10 µM: -10.9%

CN(C)c1ncnc2c1CCN(CC1CCCC1)CC2
cytotoxicity at 10 µM: 1.03%

CC(C)(CN1C[C@H](Nc2ncccn2)[C@@H](C2CC2)C1)N1CCOCC1
cytotoxicity at 10 µM: 5.41%

CCn1c(C2CCNCC2)nn(CCn2cncn2)c1=O
cytotoxicity at 10 µM: -6.26%

Cc1ccccc1C(C(=O)NCCSC(F)(F)F)N(C)C (stereo unspecified)
cytotoxicity at 10 µM: 8.25%

Cc1nnsc1CN1CC[C@@](O)(C2CCC2)[C@H](C)C1
cytotoxicity at 10 µM: 11.8%

O[C@@H]1C[C@@H](c2nc(-c3ccc(F)cc3)no2)N(C2CCOCC2)C1
cytotoxicity at 10 µM: 4.51%

CN1CC(c2cc(O)nc(NCc3ccc(Cl)cc3)n2)CC1=O (stereo unspecified)
cytotoxicity at 10 µM: -9.54%

Cc1noc([C@@H]2C[C@@H]3CCN(CC4CC4)C[C@H]3O2)n1
cytotoxicity at 10 µM: -139%

COc1c(CNCCNC(=O)c2ccc(C)cc2)c(C)nn1C
cytotoxicity at 10 µM: -3.39%

CCc1nc(CN(C(C)=O)C2CCN(CC3CCOCC3)C2)no1 (stereo unspecified)
cytotoxicity at 10 µM: -3.84%

Cc1cccc(N2CCCN=C2NC(=O)c2cccc(Cl)c2)c1
cytotoxicity at 10 µM: 6.39%

OC1(CNCCSc2ccccn2)CCCNC1 (stereo unspecified)
cytotoxicity at 10 µM: -6.46%

CCC1(C)Cc2ccccc2-c2nc(NCCO)nc(O)c21 (stereo unspecified)
cytotoxicity at 10 µM: 4.1%
